Data on two compounds can be found in article PMC7302971 (Bioorganic chemistry, 2020).

Broadly, the CC50 is the concentration giving 50% cytotoxicity. In general, IC50 refers to the point on the concentration scale where inhibition reaches its midpoint.

Read-outs that look alike come from different tables or passages of the source. Bounds are passed on as bounds.

For test [1], the system named is CEM leukemia cells. The experiment in a line: Differential Nuclear Staining. The settings on record: 48 h. Format: cell-based, human. In short, it runs like this:
(§1)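 Cells were seeded at 10,000/well and exposed to test compound for 48 h at 1% (v/v) final DMSO. The first screen used a single concentration with controls in quadruplicate. Dose-response used 0.5–100 μM in triplicate. Controls: DMSO vehicle, hydrogen peroxide (positive), untreated (negative). Hoechst 33342 plus PI were added 2 h before automated imaging, and colocalised signal was scored as dead. […] Two-tailed t-test versus DMSO.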

The subject of test [2] is K-562 leukemia cells. The experiment in a line: Differential Nuclear Staining. It is filed as cell-based, human. In short, it runs like this: as §1
Test [3] has as its system KCL-22 leukemia cells. The experiment in a line: Differential Nuclear Staining. It is filed as cell-based, human. The settings on record: Homo sapiens, KCL-22, 48 h. The essentials:
as §1

In test [4] the target is HDAC1 (Homo sapiens, UniProt Q13547). Put plainly: HDAC enzyme activity assay. Format: biochemical. The essentials: (§2)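 Commercial enzyme was preincubated with serial inhibitor dilutions for 60 min at 30 °C in 25 mM Tris-HCl pH 8.0, 75 mM KCl and 0.001% Pluronic F-127. Reaction was started with 50 μM Boc-Lys(acetyl)-AMC, run 60 min at 30 °C, and stopped with 4.17 μM SAHA. Trypsin (0.4 mg/ml) released AMC, read at Ex 350/Em 450 nm. IC50 came from a four-parameter logistic fit.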
Chain of HDAC1 (Q13547 whole entry): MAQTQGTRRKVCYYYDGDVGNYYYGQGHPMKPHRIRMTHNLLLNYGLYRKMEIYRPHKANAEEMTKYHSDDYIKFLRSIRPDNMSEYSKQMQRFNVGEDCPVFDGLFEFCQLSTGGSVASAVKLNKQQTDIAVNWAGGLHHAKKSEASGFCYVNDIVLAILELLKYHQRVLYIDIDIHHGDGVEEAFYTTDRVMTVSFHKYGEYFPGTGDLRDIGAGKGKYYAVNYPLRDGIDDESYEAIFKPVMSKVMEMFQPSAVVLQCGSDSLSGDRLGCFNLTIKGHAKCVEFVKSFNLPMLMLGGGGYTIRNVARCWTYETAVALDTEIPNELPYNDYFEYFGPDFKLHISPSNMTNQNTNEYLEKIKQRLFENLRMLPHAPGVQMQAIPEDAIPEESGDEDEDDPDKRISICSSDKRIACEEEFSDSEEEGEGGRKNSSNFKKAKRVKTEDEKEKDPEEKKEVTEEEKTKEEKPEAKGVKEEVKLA

For test [5], the target named is HDAC3 (Homo sapiens, UniProt O15379). Put plainly: HDAC enzyme activity assay. It is filed as biochemical. In short, it runs like this: as §2
Chain of HDAC3 (O15379 whole entry): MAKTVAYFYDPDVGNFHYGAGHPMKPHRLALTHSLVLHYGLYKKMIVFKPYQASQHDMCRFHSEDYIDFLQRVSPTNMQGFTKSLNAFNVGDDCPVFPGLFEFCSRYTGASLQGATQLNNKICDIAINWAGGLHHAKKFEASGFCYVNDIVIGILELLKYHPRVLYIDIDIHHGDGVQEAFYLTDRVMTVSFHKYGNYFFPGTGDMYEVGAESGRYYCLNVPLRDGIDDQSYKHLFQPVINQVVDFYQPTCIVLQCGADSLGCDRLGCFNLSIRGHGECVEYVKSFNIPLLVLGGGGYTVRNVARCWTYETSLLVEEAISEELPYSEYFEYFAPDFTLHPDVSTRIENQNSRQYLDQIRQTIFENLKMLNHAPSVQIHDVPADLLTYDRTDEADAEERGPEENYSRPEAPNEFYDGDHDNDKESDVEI
Chain of HDAC3 (Q9Y618 395-489 partner limits assumed): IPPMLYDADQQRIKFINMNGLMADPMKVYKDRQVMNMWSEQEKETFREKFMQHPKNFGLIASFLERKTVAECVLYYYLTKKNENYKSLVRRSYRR
Test [6] concerns the target HDAC4 (Homo sapiens, UniProt P56524). Put plainly: HDAC enzyme activity assay. The settings on record: for remaining activity at 50 µM: read-out: Residual HDAC4 activity at 50 μM. It is filed as biochemical. In short, it runs like this:
(§3)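 HDAC4 and HDAC8 were in-house recombinant enzymes. Each was preincubated with inhibitor, either a single 50 μM screen or serial dilutions, for 60 min at 30 °C in Tris-HCl pH 8.0/KCl/Pluronic buffer. Substrate was 20 μM Boc-Lys(trifluoroacetyl)-AMC for 60 min at 30 °C, stopped with 1.7 μM SATFMK, and developed with trypsin. AMC fluorescence was read at 350/450 nm and reported as residual activity or as IC50 from a four-parameter logistic fit.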

Test [7] addresses HDAC5 (Homo sapiens, UniProt Q9UQL6). The experiment in a line: HDAC enzyme activity assay. Format: biochemical. The essentials:
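Commercial HDAC5 was preincubated with serial inhibitor dilutions for 60 min at 30 °C in Tris-HCl pH 8.0 buffer. Reaction used 20 μM Boc-Lys(trifluoroacetyl)-AMC for 60 min at 30 °C and was stopped with 1.7 μM SATFMK. Trypsin development followed, then AMC fluorescence at 350/450 nm. IC50 came from a four-parameter logistic fit.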

Test [8] addresses T1, HDAC7 (Homo sapiens, UniProt Q8WUI4).
T1 sequence (Q8WUI4 1-952): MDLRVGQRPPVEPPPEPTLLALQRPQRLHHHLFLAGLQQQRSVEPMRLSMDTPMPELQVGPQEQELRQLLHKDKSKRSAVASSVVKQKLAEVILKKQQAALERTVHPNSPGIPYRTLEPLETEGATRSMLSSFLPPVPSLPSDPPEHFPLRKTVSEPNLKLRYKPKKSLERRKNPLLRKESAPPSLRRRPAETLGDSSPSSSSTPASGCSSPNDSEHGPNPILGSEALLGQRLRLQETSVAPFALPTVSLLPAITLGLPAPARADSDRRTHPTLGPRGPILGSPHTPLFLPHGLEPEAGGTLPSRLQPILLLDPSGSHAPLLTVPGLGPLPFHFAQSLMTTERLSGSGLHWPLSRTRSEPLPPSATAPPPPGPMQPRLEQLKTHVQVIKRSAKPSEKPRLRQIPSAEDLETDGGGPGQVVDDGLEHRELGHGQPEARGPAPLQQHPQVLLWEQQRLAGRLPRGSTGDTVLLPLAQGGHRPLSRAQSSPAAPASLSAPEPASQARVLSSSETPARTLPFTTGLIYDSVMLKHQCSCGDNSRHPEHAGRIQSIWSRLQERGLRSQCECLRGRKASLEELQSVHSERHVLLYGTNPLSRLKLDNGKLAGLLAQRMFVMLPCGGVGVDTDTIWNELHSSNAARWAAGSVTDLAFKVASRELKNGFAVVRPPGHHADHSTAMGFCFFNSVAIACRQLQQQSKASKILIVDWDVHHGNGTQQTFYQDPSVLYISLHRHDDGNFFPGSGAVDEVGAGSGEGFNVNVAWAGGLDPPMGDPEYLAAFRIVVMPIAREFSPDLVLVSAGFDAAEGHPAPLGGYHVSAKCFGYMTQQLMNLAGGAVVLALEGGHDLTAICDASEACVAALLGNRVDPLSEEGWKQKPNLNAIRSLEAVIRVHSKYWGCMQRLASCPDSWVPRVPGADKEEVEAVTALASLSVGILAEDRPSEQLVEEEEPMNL
Put plainly: HDAC enzyme activity assay. It is filed as biochemical. The essentials: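 Commercial HDAC7 was preincubated with serial inhibitor dilutions for 60 min at 30 °C in 25 mM Tris-HCl pH 8.0, 75 mM KCl and 0.001% Pluronic F-127. The AMC-substrate reaction ran 60 min at 30 °C, followed by trypsin development and fluorescence reading at Ex 350/Em 450 nm. IC50 came from a four-parameter logistic fit.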

Test [9] deals with T2, HDAC8 (Homo sapiens, UniProt Q9BY41).
T2 sequence (Q9BY41 1-377): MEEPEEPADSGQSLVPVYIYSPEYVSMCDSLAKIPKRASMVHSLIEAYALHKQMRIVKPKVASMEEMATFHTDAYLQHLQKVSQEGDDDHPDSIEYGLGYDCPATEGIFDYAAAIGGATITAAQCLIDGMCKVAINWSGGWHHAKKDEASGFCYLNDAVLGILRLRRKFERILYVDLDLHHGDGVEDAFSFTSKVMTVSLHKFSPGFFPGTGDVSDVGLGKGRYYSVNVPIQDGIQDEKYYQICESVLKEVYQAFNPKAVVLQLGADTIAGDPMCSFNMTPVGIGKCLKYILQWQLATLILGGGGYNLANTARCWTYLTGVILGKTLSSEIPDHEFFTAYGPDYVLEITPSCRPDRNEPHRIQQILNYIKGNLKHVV
The experiment in a line: HDAC enzyme activity assay. Format: biochemical. The settings on record: for remaining activity at 50 µM: read-out: Residual HDAC8 activity at 50 μM. In short, it runs like this: as §3

Test [10] addresses T2, HDAC8. Put plainly: Thermal shift assay. It is filed as binding.
The test system of test [11] is CEM cells. Put plainly: Apoptosis by annexin V-FITC/PI flow cytometry. It is filed as cell-based, human. The settings on record: compound at CC50 (IC50) concentration, 24 h. The essentials: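 CEM cells were seeded in 24-well plates and held overnight at 37 °C in CO2. Medium was replaced and cells were exposed to test compound for 24 h. Controls were untreated cells and 1% DMSO. Cells were PBS-washed and spun at 500 × g for 5 min at 4 °C, then resuspended in ice-cold binding buffer with annexin V-FITC and PI. They were kept 15 min on ice in the dark, diluted, and read by flow cytometry for live and apoptotic fractions.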
A general note: In flow cytometry, cells or beads pass a laser one at a time.

Where [12] appears, read: read-out: IC50 HDAC4, HDAC panel, no unit in table, text b26: micromolar range.

Chain of HDAC4 (P56524 648-1057 limits assumed): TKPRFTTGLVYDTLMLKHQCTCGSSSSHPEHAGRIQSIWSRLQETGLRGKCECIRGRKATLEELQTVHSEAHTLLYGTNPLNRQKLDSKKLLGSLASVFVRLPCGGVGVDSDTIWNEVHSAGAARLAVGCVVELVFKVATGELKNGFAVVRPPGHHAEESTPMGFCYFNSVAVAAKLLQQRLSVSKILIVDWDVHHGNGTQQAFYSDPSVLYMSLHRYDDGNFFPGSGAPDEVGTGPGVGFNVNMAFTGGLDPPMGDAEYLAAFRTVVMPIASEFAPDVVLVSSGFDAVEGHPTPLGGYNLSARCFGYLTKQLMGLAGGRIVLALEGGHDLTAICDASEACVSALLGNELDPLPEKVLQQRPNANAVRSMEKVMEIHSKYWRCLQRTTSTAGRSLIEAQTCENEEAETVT
Chain of HDAC5 (Q9UQL6 whole entry): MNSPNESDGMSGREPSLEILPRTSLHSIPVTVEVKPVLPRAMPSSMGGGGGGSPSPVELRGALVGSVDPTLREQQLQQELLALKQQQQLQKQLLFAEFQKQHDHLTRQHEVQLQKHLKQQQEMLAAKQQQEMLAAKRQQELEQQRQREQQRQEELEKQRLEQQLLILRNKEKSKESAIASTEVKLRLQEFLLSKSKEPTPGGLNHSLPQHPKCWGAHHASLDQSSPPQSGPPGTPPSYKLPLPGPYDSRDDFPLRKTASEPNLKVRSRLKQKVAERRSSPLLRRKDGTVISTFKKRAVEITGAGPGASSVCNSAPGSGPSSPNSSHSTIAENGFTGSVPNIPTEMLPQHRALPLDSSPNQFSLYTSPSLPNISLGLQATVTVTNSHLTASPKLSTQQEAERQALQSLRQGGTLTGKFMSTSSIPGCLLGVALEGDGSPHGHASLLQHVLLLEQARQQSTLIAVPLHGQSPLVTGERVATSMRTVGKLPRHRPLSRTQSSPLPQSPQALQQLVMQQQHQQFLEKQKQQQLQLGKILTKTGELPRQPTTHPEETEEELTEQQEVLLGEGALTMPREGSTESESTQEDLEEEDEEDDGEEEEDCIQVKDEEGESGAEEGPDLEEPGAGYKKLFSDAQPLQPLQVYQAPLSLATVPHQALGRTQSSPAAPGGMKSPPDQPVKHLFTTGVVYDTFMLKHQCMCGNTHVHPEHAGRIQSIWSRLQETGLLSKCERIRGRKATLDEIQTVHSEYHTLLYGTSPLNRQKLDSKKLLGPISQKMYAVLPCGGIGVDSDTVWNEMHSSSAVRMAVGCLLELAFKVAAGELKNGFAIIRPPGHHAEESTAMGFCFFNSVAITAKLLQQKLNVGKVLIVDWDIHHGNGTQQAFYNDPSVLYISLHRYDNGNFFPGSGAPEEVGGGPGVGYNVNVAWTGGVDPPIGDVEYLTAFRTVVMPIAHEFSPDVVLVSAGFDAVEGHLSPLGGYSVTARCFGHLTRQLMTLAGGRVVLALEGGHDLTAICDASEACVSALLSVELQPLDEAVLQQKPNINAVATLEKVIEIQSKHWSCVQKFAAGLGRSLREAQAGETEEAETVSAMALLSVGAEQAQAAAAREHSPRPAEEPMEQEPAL

In the case of `O=C(CN1C(=O)SC(=Cc2ccccn2)C1=O)Nc1nc2ccccc2s1` [Compound P19, N-(benzo[d]thiazol-2-yl)-2-(2,4-dioxo-5-(pyridin-2-ylmethylene)thiazolidin-3-yl)acetamide], the CC50 is 79.9 ± 3.74 µM in test [1] (Homo sapiens); 85.4 ± 3.25 µM in test [2] (Homo sapiens, K562, 48 h); 43.2 ± 0.23 µM in test [3]. Further, the IC50 in [4], in test [5], in test [6], in test [6] (setting [12]), in [7] and in [8] was greater than 50 µM in each case. This compound displayed an IC50 in test [9] of 9.3 ± 1 µM. For the same compound, the values for the remaining activity at 50 µM in [6] and in [9] were 97% and 22%, respectively. The “Thermal shift (ΔT), stabilizing effect on HDAC8” value in [10] was “about 0.3 °C”. Moreover, the live cells in test [11] amounted to 30.86%. In test [11], the “percent of apoptotic cells” value is recorded as 60.97%.

Consider `Cc1c(NC(=O)CN2C(=O)SC(=Cc3ccccn3)C2=O)c(=O)n(-c2ccccc2)n1C` [Compound P10, N-(1,5-dimethyl-3-oxo-2-phenyl-2,3-dihydro-1H-pyrazol-4-yl)-2-(2,4-dioxo-5-(pyridin-2-ylmethylene)thiazolidin-3-yl)acetamide], for which the “cell death at 100 μM” value in [1] (CEM, DNS assay, 100 μM) came to 2.39% cell death at 100 μM; in test [2] (K562, DNS assay, 48 h, 100 μM), 27.06% cell death at 100 μM. In test [3], this compound had a CC50 of 17.4 ± 2.4 µM. For the same compound, the half-maximal inhibitory concentration (IC50) in [4] is greater than 50 µM; in test [5], greater than 50 µM; in test [6], greater than 50 µM; in [6] (setting [12]), greater than 50 µM; in test [7], 43 µM; in test [8], greater than 50 µM. Further, the IC50 in [9] worked out at 23 ± 1.1 µM. In addition, the remaining activity at 50 µM is 76% in test [6] and 17% in test [9]. In test [10], the “Thermal shift (ΔT), stabilizing effect on HDAC8” value is “did not confer significant stability to the protein”. The live cells in test [11] was determined as 29.89%. Moreover, the “percent of apoptotic cells” value in [11] is given as 55.19%.
